# Data reported in article PMC10937199 (ESMO Open, 2024).
# How the values were obtained:
# [1] = test system: patients with advanced solid tumors; assay: Safety; format: in vivo, human; settings: Part A
# [2] = test system: advanced solid tumors; assay: Disease control by baseline PD-L1 and DNA-PK immunohistochemistry; format: in vivo, human
# Method in brief: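 Immunohistochemistry on pretreatment archival tumor tissue; in Parts A and B, fresh samples were taken when no archival tissue was available. DNA-PK staining was scored as an H-score combining prevalence and staining intensity, then related to disease control.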
smiles,measurement,setting,value
COc1ccc([C@@H](O)c2cc(-c3ncnc4cc(N5CCOCC5)ccc34)c(F)cc2Cl)nn1 [Peposertib],IRR,"[1]; 100 mg b.i.d., all grade",0 n (%)
same,Immune-related AE,"[1]; 100 mg b.i.d., all grade",0 n (%)
same,Serious TEAE,"[1]; 100 mg b.i.d., all grade",0 n (%)
same,"Serious TEAE, peposertib related","[1]; 100 mg b.i.d., all grade",0 n (%)
same,"Serious TEAE, treatment related","[1]; 100 mg b.i.d., all grade",0 n (%)
same,TEAE,"[1]; 100 mg b.i.d., all grade",3 (75.0) n (%)
same,"TEAE, peposertib related","[1]; 100 mg b.i.d., all grade",2 (50.0) n (%)
same,"TEAE, treatment related","[1]; 100 mg b.i.d., all grade",3 (75.0) n (%)
same,TEAEs leading to death,"[1]; 100 mg b.i.d., all grade",0 n (%)
same,Treatment-related AE leading to death,"[1]; 100 mg b.i.d., all grade",0 n (%)
same,IRR,"[1]; 100 mg b.i.d., grade ≥3",0 n (%)
same,Immune-related AE,"[1]; 100 mg b.i.d., grade ≥3",0 n (%)
same,Serious TEAE,"[1]; 100 mg b.i.d., grade ≥3",0 n (%)
same,"Serious TEAE, peposertib related","[1]; 100 mg b.i.d., grade ≥3",0 n (%)
same,"Serious TEAE, treatment related","[1]; 100 mg b.i.d., grade ≥3",0 n (%)
same,TEAE,"[1]; 100 mg b.i.d., grade ≥3",0 n (%)
same,"TEAE, peposertib related","[1]; 100 mg b.i.d., grade ≥3",0 n (%)
same,"TEAE, treatment related","[1]; 100 mg b.i.d., grade ≥3",0 n (%)
same,TEAEs leading to death,"[1]; 100 mg b.i.d., grade ≥3",0 n (%)
same,Treatment-related AE leading to death,"[1]; 100 mg b.i.d., grade ≥3",0 n (%)
same,Immune-related AE,"[1]; 200 mg b.i.d., all grade",2 (18.2) n (%)
same,Serious TEAE,"[1]; 200 mg b.i.d., all grade",6 (54.5) n (%)
same,"Serious TEAE, peposertib related","[1]; 200 mg b.i.d., all grade",0 n (%)
same,"Serious TEAE, treatment related","[1]; 200 mg b.i.d., all grade",3 (27.3) n (%)
same,TEAE,"[1]; 200 mg b.i.d., all grade",11 (100.0) n (%)
same,"TEAE, peposertib related","[1]; 200 mg b.i.d., all grade",10 (90.9) n (%)
same,"TEAE, treatment related","[1]; 200 mg b.i.d., all grade",10 (90.9) n (%)
same,TEAEs leading to death,"[1]; 200 mg b.i.d., all grade",0 n (%)
same,Treatment-related AE leading to death,"[1]; 200 mg b.i.d., all grade",0 n (%)
same,IRR,"[1]; 200 mg b.i.d., grade ≥3",0 n (%)
same,Immune-related AE,"[1]; 200 mg b.i.d., grade ≥3",2 (18.2) n (%)
same,Serious TEAE,"[1]; 200 mg b.i.d., grade ≥3",6 (54.5) n (%)
same,"Serious TEAE, peposertib related","[1]; 200 mg b.i.d., grade ≥3",0 n (%)
same,"Serious TEAE, treatment related","[1]; 200 mg b.i.d., grade ≥3",3 (27.3) n (%)
same,TEAE,"[1]; 200 mg b.i.d., grade ≥3",7 (63.6) n (%)
same,"TEAE, peposertib related","[1]; 200 mg b.i.d., grade ≥3",2 (18.2) n (%)
same,"TEAE, treatment related","[1]; 200 mg b.i.d., grade ≥3",4 (36.4) n (%)
same,TEAEs leading to death,"[1]; 200 mg b.i.d., grade ≥3",0 n (%)
same,Treatment-related AE leading to death,"[1]; 200 mg b.i.d., grade ≥3",0 n (%)
same,Peposertib-related pneumonitis,[1]; 250 mg b.i.d.,25.0%
same,Serious TEAE: diarrhea,[1]; 250 mg b.i.d.,2 n
same,IRR,"[1]; 250 mg b.i.d., all grade",0 n (%)
same,Immune-related AE,"[1]; 250 mg b.i.d., all grade",3 (75.0) n (%)
same,Serious TEAE,"[1]; 250 mg b.i.d., all grade",4 (100.0) n (%)
same,"Serious TEAE, peposertib related","[1]; 250 mg b.i.d., all grade",2 (50.0) n (%)
same,"Serious TEAE, treatment related","[1]; 250 mg b.i.d., all grade",3 (75.0) n (%)
same,TEAE,"[1]; 250 mg b.i.d., all grade",4 (100.0) n (%)
same,"TEAE, peposertib related","[1]; 250 mg b.i.d., all grade",3 (75.0) n (%)
same,"TEAE, treatment related","[1]; 250 mg b.i.d., all grade",3 (75.0) n (%)
same,TEAEs leading to death,"[1]; 250 mg b.i.d., all grade",0 n (%)
same,Treatment-related AE leading to death,"[1]; 250 mg b.i.d., all grade",0 n (%)
same,IRR,"[1]; 250 mg b.i.d., grade ≥3",0 n (%)
same,Immune-related AE,"[1]; 250 mg b.i.d., grade ≥3",2 (50.0) n (%)
same,Serious TEAE,"[1]; 250 mg b.i.d., grade ≥3",4 (100.0) n (%)
same,"Serious TEAE, peposertib related","[1]; 250 mg b.i.d., grade ≥3",2 (50.0) n (%)
same,"Serious TEAE, treatment related","[1]; 250 mg b.i.d., grade ≥3",3 (75.0) n (%)
same,TEAE,"[1]; 250 mg b.i.d., grade ≥3",4 (100.0) n (%)
same,"TEAE, peposertib related","[1]; 250 mg b.i.d., grade ≥3",2 (50.0) n (%)
same,"TEAE, treatment related","[1]; 250 mg b.i.d., grade ≥3",3 (75.0) n (%)
same,TEAEs leading to death,"[1]; 250 mg b.i.d., grade ≥3",0 n (%)
same,Treatment-related AE leading to death,"[1]; 250 mg b.i.d., grade ≥3",0 n (%)
same,Serious TEAE: disease progression,[1]; 300 mg b.i.d.,2 n
same,IRR,"[1]; 300 mg b.i.d., all grade",0 n (%)
same,Immune-related AE,"[1]; 300 mg b.i.d., all grade",2 (33.3) n (%)
same,Serious TEAE,"[1]; 300 mg b.i.d., all grade",4 (66.7) n (%)
same,"Serious TEAE, peposertib related","[1]; 300 mg b.i.d., all grade",0 n (%)
same,"Serious TEAE, treatment related","[1]; 300 mg b.i.d., all grade",1 (16.7) n (%)
same,TEAE,"[1]; 300 mg b.i.d., all grade",6 (100.0) n (%)
same,"TEAE, peposertib related","[1]; 300 mg b.i.d., all grade",3 (50.0) n (%)
same,"TEAE, treatment related","[1]; 300 mg b.i.d., all grade",4 (66.7) n (%)
same,TEAEs leading to death,"[1]; 300 mg b.i.d., all grade",2 (33.3) n (%)
same,Treatment-related AE leading to death,"[1]; 300 mg b.i.d., all grade",0 n (%)
same,IRR,"[1]; 300 mg b.i.d., grade ≥3",0 n (%)
same,Immune-related AE,"[1]; 300 mg b.i.d., grade ≥3",2 (33.3) n (%)
same,Serious TEAE,"[1]; 300 mg b.i.d., grade ≥3",4 (66.7) n (%)
same,"Serious TEAE, peposertib related","[1]; 300 mg b.i.d., grade ≥3",0 n (%)
same,"Serious TEAE, treatment related","[1]; 300 mg b.i.d., grade ≥3",1 (16.7) n (%)
same,TEAE,"[1]; 300 mg b.i.d., grade ≥3",5 (83.3) n (%)
same,"TEAE, peposertib related","[1]; 300 mg b.i.d., grade ≥3",0 n (%)
same,"TEAE, treatment related","[1]; 300 mg b.i.d., grade ≥3",2 (33.3) n (%)
same,TEAEs leading to death,"[1]; 300 mg b.i.d., grade ≥3",2 (33.3) n (%)
same,Treatment-related AE leading to death,"[1]; 300 mg b.i.d., grade ≥3",0 n (%)
same,IRR,"[1]; 400 mg b.i.d., all grade",0 n (%)
same,Immune-related AE,"[1]; 400 mg b.i.d., all grade",1 (25.0) n (%)
same,Serious TEAE,"[1]; 400 mg b.i.d., all grade",4 (100.0) n (%)
same,"Serious TEAE, peposertib related","[1]; 400 mg b.i.d., all grade",3 (75.0) n (%)
same,"Serious TEAE, treatment related","[1]; 400 mg b.i.d., all grade",3 (75.0) n (%)
same,TEAE,"[1]; 400 mg b.i.d., all grade",4 (100.0) n (%)
same,"TEAE, peposertib related","[1]; 400 mg b.i.d., all grade",4 (100.0) n (%)
same,"TEAE, treatment related","[1]; 400 mg b.i.d., all grade",4 (100.0) n (%)
same,TEAEs leading to death,"[1]; 400 mg b.i.d., all grade",0 n (%)
same,Treatment-related AE leading to death,"[1]; 400 mg b.i.d., all grade",0 n (%)
same,IRR,"[1]; 400 mg b.i.d., grade ≥3",0 n (%)
same,Immune-related AE,"[1]; 400 mg b.i.d., grade ≥3",1 (25.0) n (%)
same,Serious TEAE,"[1]; 400 mg b.i.d., grade ≥3",4 (100.0) n (%)
same,"Serious TEAE, peposertib related","[1]; 400 mg b.i.d., grade ≥3",3 (75.0) n (%)
same,"Serious TEAE, treatment related","[1]; 400 mg b.i.d., grade ≥3",3 (75.0) n (%)
same,TEAE,"[1]; 400 mg b.i.d., grade ≥3",4 (100.0) n (%)
same,"TEAE, peposertib related","[1]; 400 mg b.i.d., grade ≥3",4 (100.0) n (%)
same,"TEAE, treatment related","[1]; 400 mg b.i.d., grade ≥3",4 (100.0) n (%)
same,TEAEs leading to death,"[1]; 400 mg b.i.d., grade ≥3",0 n (%)
same,Treatment-related AE leading to death,"[1]; 400 mg b.i.d., grade ≥3",0 n (%)
same,Discontinuation of all study treatments due to AEs,[1]; all dose levels,11 (37.9%)
same,Peposertib-related TEAE: fatigue,[1]; all dose levels,8 (27.6%)
same,Peposertib-related TEAE: nausea,[1]; all dose levels,9 (31.0%)
same,Peposertib-related TEAE: vomiting,[1]; all dose levels,9 (31.0%)
same,Patients with SD among PD-L1+ tumors,[2]; Part A,two of seven
same,Patients with SD among PD-L1− tumors,[2]; Part A,two of 17
same,Patients with SD among PD-L1+ tumors,[2]; Part B,two of seven
same,Patients with SD among PD-L1− tumors,[2]; Part B,three of nine
same,Association between DNA-PK H-score and disease control,"[2]; Parts A, B and FE",No association
